Test results from ChEMBL document CHEMBL1159044, “Antitumor agents 270. Novel substituted 6-phenyl-4H-furo[3,2-c]pyran-4-one derivatives as potent and highly selective anti-breast cancer agents” (Bioorg Med Chem, 2010).
pEC50: −log10 of the molar value.

Key:
[1] = tested on: SK-BR-3; test: Cytotoxicity against human SK-BR-3 cells after 72 hrs by SRB assay; format: functional; conditions: SK-BR-3, 72 h, read-out: ED50 (the source's name)
Outline: (§1)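 Cells grown in RPMI-1640 with 10% FBS, penicillin, streptomycin and amphotericin B at 37 °C, 5% CO2, then trypsinized and seeded in 96-well plates. Compounds were added from DMSO-diluted stock and incubated 72 h after attachment. Cells were TCA-fixed, stained with 0.4% SRB and read at 515 nm. ED50 is the concentration halving net protein increase, averaged from at least two independent determinations with SEM.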

[2] = Cytotoxicity against human vincristine-resistant KBVIN after 72 hrs by SRB assay; format: functional; conditions: read-out: ED50 (the source's name); outline: as §1
[3] = tested on: MDA-MB-231; test: Cytotoxicity against human MDA-MB-231 after 72 hrs by SRB assay; format: functional; conditions: MDA-MB-231, 72 h, read-out: ED50 (the source's name); outline: as §1
[4] = tested on: ZR-75-1; test: Cytotoxicity against human ZR-75-1 after 72 hrs by SRB assay; format: functional; conditions: ZR-75-1, 72 h, read-out: ED50 (the source's name); outline: as §1
[5] = tested on: DU-145; test: Cytotoxicity against human DU145 after 72 hrs by SRB assay; format: functional; conditions: DU-145, 72 h, read-out: ED50 (the source's name)
[6] = tested on: A549; test: Cytotoxicity against human A549 after 72 hrs by SRB assay; format: functional; conditions: A549, 72 h, read-out: ED50 (the source's name); outline: as §1
[7] = tested on: KB; test: Cytotoxicity against human KB after 72 hrs by SRB assay; format: functional; conditions: read-out: ED50 (the source's name); outline: as §1
[8] = tested on: ZR-75-1; test: Selectivity ratio of ED50 for human ZR-75-1 cell to ED50 for human SK-BR-3 cells; format: functional
Outline: (§2)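 Ratio of the ED50 in the stated line to the ED50 in SK-BR-3. Each ED50 came from the 72 h SRB protein-stain assay in RPMI-1640/10% FBS-grown cells, as the concentration halving net protein increase, averaged over at least two independent determinations.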

[9] = tested on: SK-BR-3; test: Selectivity ratio of ED50 for human KB cell to ED50 for human SK-BR-3 cells; format: functional; outline: as §2
[10] = tested on: SK-BR-3; test: Selectivity ratio of ED50 for human A549 cell to ED50 for human SK-BR-3 cells; format: functional; outline: as §2
[11] = tested on: SK-BR-3; test: Selectivity ratio of ED50 for human vincristine-resistant KBVIN cell to ED50 for human SK-BR-3 cells; format: functional; outline: as §2
[12] = tested on: SK-BR-3; test: Selectivity ratio of ED50 for human MDA-MB-231 cell to ED50 for human SK-BR-3 cells; format: functional; outline: as §2
[13] = tested on: SK-BR-3; test: Selectivity ratio of ED50 for human DU145 cell to ED50 for human SK-BR-3 cells; format: functional
[14] = tested on: SK-BR-3; test: Cytotoxicity against human SK-BR-3 cells after 72 hrs by MTT assay; format: functional; conditions: SK-BR-3, 72 h, read-out: ED50 (the source's name)
Outline: (§3)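 MTT read-out: 5000 cells/well were seeded in 96-well plates in recommended growth medium and incubated overnight. Drug in DMSO was added, with 72 h at 37 °C in 5% CO2. MTT reagent was then added for 2 h, and formazan was read as optical density at 570. Data are mean and SD of replicates from a single experiment.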

[15] = Cytotoxicity against human MCF10A after 72 hrs by MTT assay; format: cell-based, MCF-10A; conditions: MCF10A cells, read-out: ED50; outline: as §3
[16] = Cytotoxicity against human 184A1 after 72 hrs by MTT assay; format: cell-based; conditions: 184A1 cells, read-out: ED50; outline: as §3

Compound	pEC50 [1]	pEC50 [2]	pEC50 [3]	pEC50 [4]	pEC50 [5]	pEC50 [6]	other results
COc1ccc(-c2cc3occ(C)c3c(=O)o2)cc1OC	< 4.16	–	–	–	–	–	–
Cc1coc2cc(-c3cccc(O)c3O)oc(=O)c12	4.47	–	–	–	–	–	–
COc1cccc(-c2cc3occ(C)c3c(=O)o2)c1	5.59	4.15	< 4.41	5.26	< 4.11	4.24	–
Cc1cccc(-c2cc3occ(C)c3c(=O)o2)c1	5.82	4.40	< 4.08	5.20	4.61	4.27	pEC50 [7]: 4.36
Cc1coc2cc(-c3ccc(O)cc3)oc(=O)c12	4.44	–	–	–	–	–	–
Cc1ccc(-c2cc3occ(C)c3c(=O)o2)cc1	< 4.08	–	–	–	–	–	–
COc1cc(OC)cc(-c2cc3oc(C)c(C)c3c(=O)o2)c1	< 4.18	–	–	–	–	–	–
Cc1cc(C)cc(-c2cc3occ(C)c3c(=O)o2)c1	4.65	–	–	–	–	–	–
Cc1coc2cc(-c3cc(O)cc(O)c3)oc(=O)c12	4.42	–	–	–	–	–	–
Cc1coc2cc(-c3cccc(O)c3)oc(=O)c12	5.79	4.22	< 4.38	6.05	4.08	4.16	pEC50 [7]: 4.19
CCc1coc2cc(-c3cc(OC)cc(OC)c3)oc(=O)c12	4.26	–	–	–	–	–	–
COc1cc(OC)cc(-c2cc3occ(C)c3c(=S)o2)c1	< 4.18	–	–	–	–	–	–
Cc1coc2cc(-c3ccc(F)cc3)oc(=O)c12	4.72	–	–	–	–	–	–
Cc1coc2cc(-c3cccc(F)c3)oc(=O)c12	4.69	–	–	–	–	–	–
COc1cc(-c2cc3occ(C)c3c(=O)o2)cc(OC)c1OC	6.36	< 4.20	< 4.50	4.54	< 4.20	4.20	Ratio ED50 [8]: 66; Ratio ED50 [9]: 100; Ratio ED50 [10]: 100; Ratio ED50 [11]: 100; Ratio ED50 [12]: 100; Ratio ED50 [13]: 100
COc1cccc(-c2cc3occ(C)c3c(=O)o2)c1OC	4.19	–	–	–	–	–	–
CCOc1cccc(-c2cc3occ(C)c3c(=O)o2)c1	6.17	< 4.13	< 4.43	5.66	4.13	4.24	pEC50 [7]: 4.19
Cc1ccc(-c2cc3occ(C)c3c(=O)o2)cc1C	4.84	–	–	–	–	–	–
Cc1cccc2c1ccc1c3occ(C)c3c(=O)oc21	6.02	< 4.12	–	6.05	–	–	–
COc1cc(OC)cc(-c2cc3occ(C)c3c(=O)o2)c1	6.55	< 4.16	< 4.16	4.51	4.18	< 4.16	Ratio ED50 [8]: 100; Ratio ED50 [9]: 100; Ratio ED50 [10]: 100; Ratio ED50 [11]: 100; pEC50 [14]: 6.00; CC50 at 72 h [15]: > 35 µM; Ratio ED50 [12]: 100; CC50 at 72 h [16]: 16.8 µM; Ratio ED50 [13]: 100
Cc1coc2cc(-c3ccccc3)oc(=O)c12	4.81	–	–	–	–	–	–
COc1ccc(-c2cc3occ(C)c3c(=O)o2)cc1	< 4.11	–	–	–	–	–	–
Cc1coc2cc(-c3ccc(O)c(O)c3)oc(=O)c12	6.33	4.63	4.64	5.92	4.59	4.71	pEC50 [7]: 4.69
